Experimental data from ChEMBL document CHEMBL1153775, “Synthesis, structure elucidation and antitumour activity of N-substituted amides of 3-(3-ethylthio-1,2,4-triazol-5-yl)propenoic acid” (Eur J Med Chem, 2009).

Columns and labels:
[1] = tested on: T47D; assay: Cytotoxicity against human T47D cells assessed as growth inhibition at 0.32 mM after 72 hrs by spectrophotometer using BrdU labeling; assay type: functional; settings: read-out: GI
Procedure, shortened: (§1)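 Human breast carcinoma T47D cells were plated at 10⁴ cells per mL on microtiter plates. Each compound was added at three doses, given as mM equivalents of three mass concentrations. Plates were incubated for 24, 48 or 72 h. The read-out was percent growth inhibition (GI).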

[2] = tested on: T47D; assay: Cytotoxicity against human T47D cells assessed as growth inhibition at 0.16 mM after 48 hrs by spectrophotometer using BrdU labeling; assay type: functional; settings: read-out: GI
[3] = tested on: A549; assay: Cytotoxicity against human A549 cells assessed as growth inhibition at 0.32 mM after 72 hrs by spectrophotometer using BrdU labeling; assay type: functional; settings: A549, 72 h, read-out: GI
[4] = Cytotoxicity against human HSF cells assessed as growth inhibition at 0.32 mM after 24 hrs by spectrophotometer using BrdU labeling; assay type: cell-based; settings: read-out: GI
[5] = Cytotoxicity against human HSF cells assessed as growth inhibition at 0.03 mM after 48 hrs by spectrophotometer using BrdU labeling; assay type: cell-based; settings: read-out: GI
[6] = tested on: T47D; assay: Cytotoxicity against human T47D cells assessed as growth inhibition at 0.03 mM after 48 hrs by spectrophotometer using BrdU labeling; assay type: functional; settings: read-out: GI
[7] = tested on: A549; assay: Cytotoxicity against human A549 cells assessed as growth inhibition at 0.16 mM after 72 hrs by spectrophotometer using BrdU labeling; assay type: functional; settings: A549, 72 h, read-out: GI
[8] = tested on: A549; assay: Cytotoxicity against human A549 cells assessed as growth inhibition at 0.32 mM after 24 hrs by spectrophotometer using BrdU labeling; assay type: functional; settings: A549, 24 h, read-out: GI
[9] = Cytotoxicity against human HSF cells assessed as growth inhibition at 0.32 mM after 48 hrs by spectrophotometer using BrdU labeling; assay type: cell-based; settings: read-out: GI
[10] = Cytotoxicity against human HSF cells assessed as growth inhibition at 0.16 mM after 24 hrs by spectrophotometer using BrdU labeling; assay type: cell-based; settings: read-out: GI
[11] = Cytotoxicity against human HSF cells assessed as growth inhibition at 0.03 mM after 72 hrs by spectrophotometer using BrdU labeling; assay type: cell-based; settings: read-out: GI
[12] = tested on: T47D; assay: Cytotoxicity against human T47D cells assessed as growth inhibition at 0.03 mM after 24 hrs by spectrophotometer using BrdU labeling; assay type: functional; settings: read-out: GI
[13] = tested on: A549; assay: Cytotoxicity against human A549 cells assessed as growth inhibition at 0.32 mM after 48 hrs by spectrophotometer using BrdU labeling; assay type: functional; settings: A549, 48 h, read-out: GI
[14] = tested on: A549; assay: Cytotoxicity against human A549 cells assessed as growth inhibition at 0.03 mM after 72 hrs by spectrophotometer using BrdU labeling; assay type: functional; settings: A549, 72 h, read-out: GI
[15] = tested on: T47D; assay: Cytotoxicity against human T47D cells assessed as growth inhibition at 0.16 mM after 24 hrs by spectrophotometer using BrdU labeling; assay type: functional; settings: read-out: GI
[16] = tested on: T47D; assay: Cytotoxicity against human T47D cells assessed as growth inhibition at 0.32 mM after 48 hrs by spectrophotometer using BrdU labeling; assay type: functional; settings: read-out: GI; procedure, shortened: as §1
[17] = Cytotoxicity against human HSF cells assessed as growth inhibition at 0.32 mM after 72 hrs by spectrophotometer using BrdU labeling; assay type: cell-based; settings: read-out: GI
[18] = Cytotoxicity against human HSF cells assessed as growth inhibition at 0.03 mM after 24 hrs by spectrophotometer using BrdU labeling; assay type: cell-based; settings: read-out: GI
[19] = tested on: T47D; assay: Cytotoxicity against human T47D cells assessed as growth inhibition at 0.16 mM after 72 hrs by spectrophotometer using BrdU labeling; assay type: functional; settings: read-out: GI; procedure, shortened: as §1
[20] = tested on: A549; assay: Cytotoxicity against human A549 cells assessed as growth inhibition at 0.16 mM after 48 hrs by spectrophotometer using BrdU labeling; assay type: functional; settings: A549, 48 h, read-out: GI
[21] = tested on: A549; assay: Cytotoxicity against human A549 cells assessed as growth inhibition at 0.16 mM after 24 hrs by spectrophotometer using BrdU labeling; assay type: functional; settings: A549, 24 h, read-out: GI
[22] = Cytotoxicity against human HSF cells assessed as growth inhibition at 0.16 mM after 72 hrs by spectrophotometer using BrdU labeling; assay type: cell-based; settings: read-out: GI
[23] = Cytotoxicity against human HSF cells assessed as growth inhibition at 0.16 mM after 48 hrs by spectrophotometer using BrdU labeling; assay type: cell-based; settings: read-out: GI
[24] = tested on: T47D; assay: Cytotoxicity against human T47D cells assessed as growth inhibition at 0.32 mM after 24 hrs by spectrophotometer using BrdU labeling; assay type: functional; settings: read-out: GI; procedure, shortened: as §1
[25] = tested on: A549; assay: Cytotoxicity against human A549 cells assessed as growth inhibition at 0.03 mM after 48 hrs by spectrophotometer using BrdU labeling; assay type: functional; settings: A549, 48 h, read-out: GI
[26] = tested on: T47D; assay: Cytotoxicity against human T47D cells assessed as growth inhibition at 0.03 mM after 72 hrs by spectrophotometer using BrdU labeling; assay type: functional; settings: read-out: GI
[27] = tested on: A549; assay: Cytotoxicity against human A549 cells assessed as growth inhibition at 0.03 mM after 24 hrs by spectrophotometer using BrdU labeling; assay type: functional; settings: A549, 24 h, read-out: GI

Q: Which inhibition of growth at 320 µM [1] does the source give for `CCSc1n[nH]c(/C=C\C(=O)Nc2ccccc2Cl)n1` here?
A: 90%

Q: What about the inhibition of growth at 160 µM [2] of the same molecule?
A: 10%

Q: What about the inhibition of growth at 320 µM [3] of the same molecule?
A: 75%

Q: What about the inhibition at 24 h, 320 µM [4] of the same molecule?
A: 25%

Q: What about the inhibition at 48 h, 30 µM [5] of the same molecule?
A: 0%

Q: And the inhibition of growth at 30 µM [6]?
A: 0%

Q: And the inhibition of growth at 160 µM [7]?
A: 50%

Q: What about the inhibition of growth at 320 µM [8] of the same molecule?
A: 50%

Q: And the inhibition at 48 h, 320 µM [9]?
A: 50%

Q: What about the inhibition at 24 h, 160 µM [10] of the same molecule?
A: 0%

Q: And the inhibition at 72 h, 30 µM [11]?
A: 5%

Q: And the inhibition of growth at 30 µM [12]?
A: 0%

Q: What about the inhibition of growth at 320 µM [13] of the same molecule?
A: 50%

Q: And the inhibition of growth at 30 µM [14]?
A: 25%

Q: And the inhibition of growth at 160 µM [15]?
A: 0%

Q: What about the inhibition of growth at 320 µM [16] of the same molecule?
A: 10%

Q: What about the inhibition at 72 h, 320 µM [17] of the same molecule?
A: 75%

Q: What about the inhibition at 24 h, 30 µM [18] of the same molecule?
A: 0%

Q: What about the inhibition of growth at 160 µM [19] of the same molecule?
A: 50%

Q: And the inhibition of growth at 160 µM [20]?
A: 50%

Q: What about the inhibition of growth at 160 µM [21] of the same molecule?
A: 50%

Q: What about the inhibition at 72 h, 160 µM [22] of the same molecule?
A: 0%

Q: And the inhibition at 48 h, 160 µM [23]?
A: 0%

Q: And the inhibition of growth at 320 µM [24]?
A: 0%

Q: What about the inhibition of growth at 30 µM [25] of the same molecule?
A: 25%

Q: What about the inhibition of growth at 30 µM [26] of the same molecule?
A: 5%

Q: And the inhibition of growth at 30 µM [27]?
A: 25%
